What was measured:
Mu-type opioid receptor = Mu-type opioid receptor (Rattus norvegicus, UniProt P33535); experiment: Displacement of [3H]DAMGO from mu opioid receptor in rat central nervous system membrane; assay type: tissue-based
How it was run: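 Rat CNS membranes incubated with 1 nM [3H]-DAGO for 60 min at 20°. Bound and free radioligand separated by rapid filtration, then beta-scintillation counting. Specific binding defined with 10^-5 M unlabelled DAGO (>70%). IC50 (molar concentration giving half-maximal displacement) calculated from displacement curves.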

[1] = molecular target: Delta-type opioid receptor (Rattus norvegicus, UniProt P33533); experiment: Displacement of [3H]pCl-DPDP from delta opioid receptor in rat central nervous system membrane; assay type: tissue-based
How it was run: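 Rat CNS membranes incubated with 1 nM [3H]-pCl-DPDP-enkephalin for 270 min at 20°. Bound and free ligand separated by rapid filtration; radioactivity counted by beta scintillation. Nonspecific binding set with 10^-5 M unlabelled DPDP-enkephalin (specific >70%). IC50 (half-maximal displacement, molar) obtained from displacement curves.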

[2] = Displacement of [3H]U69593 from kappa opioid receptor in guinea pig cerebellum membrane; assay type: cell membranes, Cavia porcellus
How it was run: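 Guinea pig cerebellum homogenate incubated with 1.5 nM [3H]-U 69593 for 60 min at 20°. Rapid filtration, then beta-scintillation counting. Specific binding defined with 10^-5 M U50488H (>70%). IC50, the molar concentration giving half-maximal displacement, derived from displacement curves.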

Chain of Delta-type opioid receptor (P33533 whole entry): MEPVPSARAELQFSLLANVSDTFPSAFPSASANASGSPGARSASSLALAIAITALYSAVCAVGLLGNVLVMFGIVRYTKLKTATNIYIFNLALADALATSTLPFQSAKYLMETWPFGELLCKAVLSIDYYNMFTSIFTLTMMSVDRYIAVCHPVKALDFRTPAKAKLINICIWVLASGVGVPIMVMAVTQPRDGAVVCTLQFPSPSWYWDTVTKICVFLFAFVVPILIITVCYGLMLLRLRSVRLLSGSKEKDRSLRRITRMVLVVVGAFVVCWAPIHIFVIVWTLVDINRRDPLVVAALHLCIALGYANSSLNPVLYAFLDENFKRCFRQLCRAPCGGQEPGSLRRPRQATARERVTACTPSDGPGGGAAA
Chain of Mu-type opioid receptor (P33535 whole entry): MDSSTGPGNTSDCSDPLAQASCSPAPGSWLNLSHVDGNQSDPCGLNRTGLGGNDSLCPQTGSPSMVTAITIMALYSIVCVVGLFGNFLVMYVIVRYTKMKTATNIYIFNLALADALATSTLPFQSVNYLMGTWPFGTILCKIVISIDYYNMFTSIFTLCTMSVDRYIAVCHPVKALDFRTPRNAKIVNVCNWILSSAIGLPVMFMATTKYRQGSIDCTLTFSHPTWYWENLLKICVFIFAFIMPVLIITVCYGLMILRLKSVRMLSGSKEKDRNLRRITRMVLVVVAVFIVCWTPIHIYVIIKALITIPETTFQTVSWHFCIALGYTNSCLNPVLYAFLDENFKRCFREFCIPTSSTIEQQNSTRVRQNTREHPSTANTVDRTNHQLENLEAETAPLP

| Structure (SMILES) | IC50 (Mu-type opioid receptor) | IC50 [1] | IC50 [2] |
| --- | --- | --- | --- |
| CN1CC[C@@]2(C)c3cc(O)ccc3N(C)[C@@H]12 | 0.3 µM | 10 µM | 0.3 µM |
| C/C=C1/CN2CC[C@@]34c5cc(O)ccc5N(C)[C@]35OC[C@@]4(C(=O)OC)[C@@H]1C[C@H]25 [AKUAMMINE] |  | 20 µM | 4 µM |
| C/C=C1/CN2CC[C@@]34c5cc(O)ccc5N(C)[C@@]23CC[C@H]1[C@@]4(CO)C(=O)OC [DIHYDROAKUAMMINE] | 6 µM | > 100 µM | 20 µM |

Source: ChEMBL document CHEMBL1159017, “Akuammine and dihydroakuammine, two indolomonoterpene alkaloids displaying affinity for opioid receptors” (J Nat Prod, 1992)
